What is called EC50 is the midpoint of the concentration-response curve. The term viability denotes a read-out of living cells in per cent, often relative to untreated cells.

The source made the active and inactive calls.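 Rule for the calls: active = half-maximal effective dose for blocking growth of human endothelial cells at most 100 µM; inactive = the rest.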

Among the data in PubChem BioAssay AID822 (SRMLSC, 2007) are EC50 and viability values, retold here.

The first assay deals with HUVEC proliferation, viability ATP luminescence. Kind of assay: growth suppression of umbilical vein endothelial cells – cell-based, HUVEC, ATP luminescence, dose response (AID 822).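 For viability: 100% = median luminescence of untreated cell-only control wells on each plate.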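 Note: cells exposed to compound for 72 h before the ATP read.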
Details: not given
The method, boiled down:
(§1)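 Assay system: HUVEC primary endothelial cells, low passage (≤12) / Input: 1250 cells per well / Compound dosing: dose series 0.039 to 20 µM, DMSO 0.2% / Timing: 72 h compound exposure at 37 °C / Measured by: CellTiter-Glo ATP luminescence / Read-out: percent viability relative to median untreated cell signal, EC50 via four-parameter fit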
Turning to `Cc1ccccc1-n1ncc2c([N+](=O)[O-])cc([N+](=O)[O-])cc21`, the EC50 is 9.29 µM. Still for that read-out and setting: for `CCOC(=O)c1cnc(-n2nc(C)cc2C)nc1NCc1ccc2c(c1)OCO2` the value was 2.34 µM; for `COC(=O)C1=C(C)N=c2s/c(=C3\C(=O)Nc4ccccc43)c(=O)n2C1c1ccccc1` (configuration not stated), 6.31 µM; for `Nc1nc(-c2ccccc2)cc(-c2ccccc2O)n1`, 12.4 µM. Turning to `CCc1[nH]nc2c1C(c1ccc(Br)s1)C(C#N)=C(N)O2` (configuration not stated), the concentration for a half-maximal effect (EC50) was 14 µM. On to `Cc1ccc(-n2c(SCC(=O)Nc3ccc4c(c3)OCO4)nnc2-c2cccs2)cc1`, for which the EC50 is 8.21 µM. `COC(=O)CCS(=O)(=O)c1nc(-c2ccccc2)cc(C(F)(F)F)n1`: the EC50 was 9.83 µM. Take `COc1ccccc1OCC(=O)Nc1cccc(-c2nc3ccccc3o2)c1`: the 50% effective concentration (EC50) is 13.7 µM. Regarding `COc1ccc(-c2cc(C(=O)Nc3cc(C)n(Cc4ccc(Cl)cc4)n3)no2)cc1OC`, the half-maximal effective concentration (EC50) is 9.64 µM.

`CCOc1cc2nc(-c3ccc(OC)c(OC)c3)nc(N3CCOCC3)c2cc1OC`: the EC50 is 5.27 µM.

For the compound `CCn1cc(C(=O)NCCc2ccccc2)c(=O)c2cc(F)c(N3CCN(C)CC3)cc21`, the EC50 is 16.8 µM. Same read-out and setting: then `CCOc1cc(N2CCOCC2)c(OCC)cc1NC(=O)COc1cccc2cccnc12`, with 14.9 µM; and `CC(C)COC(=O)c1ccc2c(c1O)C(=O)c1ccccc1C2=O`, with 3.11 µM. Take `COc1ccc2[nH]c(=O)c(CN(C3CCCCC3)C(c3nnnn3Cc3ccco3)C(C)C)cc2c1` (configuration not stated): the EC50 was 8.72 µM. Still for that read-out and setting: for `COc1ccccc1C1CC(c2c(-c3ccccc3)c3cc(Cl)ccc3[nH]c2=O)=NN1S(C)(=O)=O` (configuration not stated) the value was 8.65 µM; for `Cc1ccccc1NC(=O)CSC(N)=O`, 19 µM; for `CCc1cc(-c2n[nH]c(C)c2Oc2ccc(C(C)C)cc2)c(O)cc1O`, 6.36 µM. Take `Brc1ccc(-c2csc(NNC3=NCCCCC3)n2)cc1`: the EC50 is > 10 µM (inactive). Consider `COc1ccc(-c2cn3c(C)c(C(=O)Nc4cccc(NC(C)=O)c4)sc3n2)cc1`, for which the EC50 was 12.1 µM.

For `COC(=O)COc1ccc(S(=O)(=O)NCCC2=CCCCC2)cc1`, the EC50 was 10.4 µM. On the same count and under the same terms, then `Cc1cc(NC(=O)COC(=O)C(Nc2ccc(C(F)(F)F)cc2Cl)C(C)C)no1` (configuration not stated), with 12.2 µM; and `COc1cc(N=c2ssnc2Cl)cc(OC)c1OC`, with 13.4 µM; and `Oc1ccc(Nc2nc(-c3ccc4ccccc4c3)cs2)cc1`, with 5.83 µM. As to `CCOc1ccc(-c2n[nH]c(C)c2Oc2ccc(OC)cc2)c(O)c1`, the concentration giving a half-maximal response (EC50) is 12.4 µM. `CCCc1[nH]nc2c1C(c1ccc(Br)s1)C(C#N)=C(N)O2` (configuration not stated): the EC50 was 8.67 µM. Take `CC(C)c1ccc(C2C3CSCC=C3C(C#N)=C(N)C2(C#N)C#N)cc1` (configuration not stated): the EC50 is 4.86 µM. Take `Cc1cc(NC(c2cccnc2)c2ccc3cccnc3c2O)no1` (configuration not stated): the EC50 was 6.36 µM. For `COc1ccc(N/N=C2/CCCCC2=O)cc1`, the EC50 was 3.51 µM. With `Cc1ccc(C)c(N2CCN(CCCNC(=O)Cn3cc4c(n3)CCC(C)C4)CC2)c1` (configuration not stated), the concentration for a half-maximal effect (EC50) was 9.5 µM. As for `COc1cc(/C=C/c2ccc3cccc(OC)c3n2)c(OC(C)=O)c([N+](=O)[O-])c1`, the half-maximal effective concentration (EC50) was 6.27 µM. As to `Cc1ccc(/C=C/C(=O)c2ccccc2)cc1`, the concentration giving a half-maximal response (EC50) was 17.1 µM. In the case of `O=[N+]([O-])c1ccc(/C=N/Nc2nc(N3CCCC3)nc(N3CCCC3)n2)o1`, the EC50 is 16.2 µM.

On to `CC1CCN(S(=O)(=O)c2ccc(NC(=O)Cn3nnc(-c4ccccc4F)n3)cc2)CC1`, for which the EC50 is 6.62 µM.

For `COc1ccc(O)c(-c2cc(-c3cccc(Br)c3)n[nH]2)c1`, the EC50 was 10.8 µM. In the case of `COC(=O)c1c(C)n(-c2ccc(C)cc2)c2ccc(O)cc12`, the concentration for a half-maximal effect (EC50) was 18.6 µM. Consider `CCN(CC)CCn1c2ccccc2c2cnc(N)c(C#N)c21`, for which the EC50 is 15.2 µM. Take `N#Cc1nc(-c2ccc(OCc3ccccc3)cc2)oc1NCCCn1ccnc1`: the EC50 is 5.83 µM. On to `CCOC(=O)c1cccc2c1-c1ccccc1/C2=N/O`, for which the EC50 is 1.31 µM. Turning to `CCCn1c(Nc2nc3ccccc3n2C)nc2ccccc21`, the EC50 is 3.01 µM. As for `CCOC(=O)c1ccc(NC(=O)CCc2nc(-c3ccc(C)cc3)no2)cc1`, the 50% effective concentration (EC50) was 16.5 µM. Same read-out and setting: for `c1ccc2c(c1)oc1c(Nc3ccc(CN4CCOCC4)cc3)ncnc12` the value was 5.35 µM; for `Cc1ccccc1-c1nc(CN2CCC(C(=O)NCCCN3CC(C)CC(C)C3)CC2)c(C)o1` (configuration not stated), 4.85 µM; for `COc1ccc(CNC(=O)c2cc3c(C)nc4ccccc4c3o2)c(OC)c1`, 11.8 µM.

Turning to `O=C(Nc1ccc(N2CCOCC2)cc1)Nc1ccc2nc(-c3ccco3)c(-c3ccco3)nc2c1`, the 50% effective concentration (EC50) was 7.18 µM. Still for that read-out and setting: for `COc1ccc(Nc2nc(N3CCCC3)nc3ccccc23)c(OC)c1` the value was 12.5 µM. For `OCc1ccc(O)c2ncccc12`, the EC50 is 20.5 µM. Turning to `Cc1ccccc1C(=O)c1cccn1CC(=O)NCCN1CCN(c2cccc(C)c2C)CC1`, the EC50 was 8.36 µM. In the case of `N=c1c2c(ncn1CCN1CCOCC1)Oc1ccc3ccccc3c1C2c1ccccc1` (configuration not stated), the EC50 is 11.9 µM.

With `CCOc1cc(C(=O)CSc2nnc(CNc3ccc(Cl)cc3)o2)ccc1NC(=O)CC`, the EC50 is 15.7 µM. Consider `COc1cccc(C(=O)c2sc(NC(C)C)nc2N)c1`, for which the EC50 was 16.2 µM. The same measure, in the same setting: then `Cc1ccc2c(c1)c1c(n2CC(O)Cn2c(C)nc3ccccc32)CCCC1` (configuration not stated), with 10.6 µM; and `CC[n+]1cc(-c2ccccc2)nc(N2CCOCC2)n1`, with 9.86 µM; and `CCCCCn1c(CN2CCN(c3cc(Cl)ccc3C)CC2)nc2c1c(=O)[nH]c(=O)n2C`, with 3.21 µM. Consider `N#C/C(=C/c1ccc(N2CCCCCC2)o1)c1ccc(F)cc1`, for which the concentration for a half-maximal effect (EC50) is 12.6 µM. For the compound `Cc1cc(/C=N/n2cnnc2)c(C)n1-c1ccccc1`, the 50% effective concentration (EC50) is 19.8 µM. Regarding `O=C(CCC1COc2ccccc2O1)Nc1ccc(Cl)cn1` (configuration not stated), the 50% effective concentration (EC50) is 17.6 µM. As for `CCC1(C)Cc2c(sc3[nH]c(=S)n(Cc4ccccc4)c(=O)c23)CO1` (configuration not stated), the EC50 was 3.07 µM. `CCCOC(=O)c1ccc(Oc2cn[nH]c2-c2ccc(OCC)cc2O)cc1`: the concentration for a half-maximal effect (EC50) is 9.51 µM.

As for `CCCCCCOC(=O)C(C#N)c1nc2ccccc2nc1N1CCN(CC)CC1` (configuration not stated), the EC50 is 8.05 µM. In the case of `Cn1c(CNc2cccc(Cl)c2)nnc1SCC(=O)OC1CCCCC1`, the EC50 was 11.1 µM. In the case of `O=C(CCN1CCN(Cc2ccccc2)CC1)Nc1ccc(OCc2ccccc2)cc1`, the EC50 was 14.1 µM.

In the case of `CCOC(=O)N1CCC(c2cc(=O)n3[nH]c(C)c(-c4ccc(F)cc4)c3n2)CC1`, the 50% effective concentration (EC50) was 6.46 µM.

For `O=c1cc(-c2ccccc2)[nH]n1-c1nc2ccccc2[nH]1`, the EC50 was 6.25 µM.

With `COc1cc(/C=c2\s/c(=C(/C#N)C(=O)N3CCCC3)n(-c3ccccc3)c2=O)ccc1O`, the concentration for a half-maximal effect (EC50) is 16.3 µM.

With `Cc1ccc(S(=O)(=O)c2c(C)nn(C(C)(C)C)c2OC(=O)c2cccs2)cc1`, the half-maximal effective concentration (EC50) was 8.95 µM.

On to `COC(=O)C1=C(O)/C(=C\c2ccc(CNC(=O)C(=O)Nc3ccc(C)cc3)o2)N=C1C`, for which the EC50 was 19.4 µM. Still for that read-out and setting: then `C=CCOC(=O)C1=C(C)NC(SCC(=O)Nc2nccs2)=C(C#N)C1c1cccs1` (configuration not stated), with 6.19 µM.

Consider `Cc1ccc2nc(NC(=O)CSc3ncnc4c3oc3ccccc34)sc2c1`, for which the half-maximal effective concentration (EC50) was 5.79 µM.

System in the next assay: not listed separately
Described as above. The note with it: HUVEC proliferation, viability ATP luminescence; at 20 µM (top of the series). The procedure, abridged: as §1
On to `COc1ccc(OC)c(S(=O)(=O)N(C)CC(=O)N2CCN(c3ccc(F)cc3)CC2)c1`, for which the viability was 100% (inactive). Same read-out and setting: then `c1ccc2c(c1)oc1c(NCCCN3CCOCC3)ncnc12`, with 96.1% (inactive); and `O=C(Nc1cccnc1)c1ccc(Oc2ccccc2)cc1`, with 108% (inactive); and `CCOc1ccc(NS(=O)(=O)c2ccc(OCC(=O)NCCCOC)cc2)cc1`, with 94.4% (inactive). In the case of `CC(C)OC(=O)NCCOC(=O)Nc1cccc(Cl)c1`, the viability is 89.1% (inactive). Turning to `Cc1ccc(Cn2c(SCC(=O)Nc3cc(C)on3)nc3ccccc3c2=O)cc1`, the viability is 81.2% (inactive).

Consider `CNC(=O)Cn1c(=O)n(C)c2ccccc21`, for which the viability is 91.8% (inactive). Consider `Cc1cc(NC(=O)c2cccc(S(=O)(=O)N3CC(c4ccccc4)CC3=O)c2)no1` (configuration not stated), for which the viability was 91.3% (inactive). Regarding `CSc1nnc2n(-c3ccc(C)cc3)c(=O)c3c4c(sc3n12)COC(C(C)C)C4` (configuration not stated), the viability is 81.8% (inactive). The same measure, in the same setting: for `CCOC(=O)c1c(NC(=O)C2COc3ccccc3O2)sc(C(C)=O)c1C` (configuration not stated) the value was 112% (inactive). Consider `CN1C(=O)C(O)(CC(=O)c2cccc(-n3cccc3)c2)c2ccccc21` (configuration not stated), for which the viability was 84.7% (inactive). With `Cc1nc2cc(N3CCCCC3)c(NC(=O)c3cccnc3)cc2c(=O)n1Cc1ccccc1`, the viability is 89.3% (inactive). For the compound `COc1ccccc1NC(=O)C1C2C=CC(O2)C1C(=O)O` (configuration not stated), the viability was 94.6% (inactive). `O=S1(=O)c2ccccc2N=NN1Cc1cc(Cl)cc(Cl)c1`: the viability was 84.9% (inactive). With `CCn1c(Cc2ccc(OC)cc2)nnc1SCC(=O)Nc1cccc(C(=O)OC)c1`, the viability was 81.8% (inactive). For `COc1cc2c(C(=O)NCc3ccc4c(c3)OCO4)cn(CC(C)C)c(=O)c2cc1OC`, the viability is 82.3% (inactive). `O=C1CSC(c2ccccn2)N1Cc1cn2ccccc2n1` (configuration not stated): the viability was 120% (inactive). `COc1ccc(OC)c(C(=O)CSc2nnc(-c3ccc(OC)c(OC)c3)o2)c1`: the viability is 86.2% (inactive). As for `CC1=C(C)CS(=O)N(S(=O)(=O)c2ccccc2)C1` (configuration not stated), the viability is 80.3% (inactive). As to `COc1ccc(NC(=O)CSc2nnc(CNC(=O)COc3ccc(Cl)cc3)o2)c(OC)c1`, the viability is 95.2% (inactive).

Regarding `CCOC(=O)c1ccc2c(c1)NC(=O)C(N1CCN(c3ccc(OC)cc3)CC1)S2` (configuration not stated), the viability is 98% (inactive). `COCCn1c(C)cc(C(=O)CSc2nc3ccccc3o2)c1C`: the viability was 96.1% (inactive). On to `CCOC(=O)CNC(=O)C(=O)c1c(O)[nH]c2ccccc12`, for which the viability was 96.7% (inactive).

For the compound `CCOc1ccc(OCc2ccc(C(=O)NCC3CCCO3)o2)cc1` (configuration not stated), the viability was 116% (inactive).
